# Source: paper PMC7867784 (Translational Lung Cancer Research, 2021)
# System: Japanese patients with RET-rearranged NSCLC
# Assay: ALL-RET phase 1/2 trial: safety
# Format: in vivo, human
# In short: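 Adverse events were graded by NCI CTCAE v4.0, with causal relation to treatment recorded separately. Dose finding used a 3+3 de-escalation design with 3–6 patients per cohort. DLT was evaluated over the first 21-day cycle and defined as grade ≥4 thrombopenia, grade ≥3 febrile neutropenia, grade ≥4 neutropenia lasting ≥4 days, or grade ≥3 non-hematologic toxicity, with specified exceptions. Follow-up ran until January 2019.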
structure (smiles),measurement,setting,value
CCc1cc2c(cc1N1CCC(N3CCOCC3)CC1)C(C)(C)c1[nH]c3cc(C#N)ccc3c1C2=O [alectinib],grade 4 AEs,450 mg BID,no grade 4 AEs were observed
same,"Aspartate aminotransferase increase, any grade, number (total)",450 mg BID (N=28),9
same,"Aspartate aminotransferase increase, any grade, number [causally related]",450 mg BID (N=28),7
same,"Aspartate aminotransferase increase, any grade, percent (total)",450 mg BID (N=28),32.1%
same,"Aspartate aminotransferase increase, any grade, percent [causally related]",450 mg BID (N=28),25.0%
same,"Aspartate aminotransferase increase, grade 1–2, number (total)",450 mg BID (N=28),9
same,"Aspartate aminotransferase increase, grade 1–2, number [causally related]",450 mg BID (N=28),7
same,"Aspartate aminotransferase increase, grade 3, number",450 mg BID (N=28),0
same,"Aspartate aminotransferase increase, grade 4, number",450 mg BID (N=28),0
same,"Bilirubin increase, any grade, number (total)",450 mg BID (N=28),6 [6]
same,"Bilirubin increase, any grade, number [causally related]",450 mg BID (N=28),6 [6]
same,"Bilirubin increase, any grade, percent",450 mg BID (N=28),21.4%
same,"Bilirubin increase, grade 1–2, number (total)",450 mg BID (N=28),5 [5]
same,"Bilirubin increase, grade 1–2, number [causally related]",450 mg BID (N=28),5 [5]
same,"Bilirubin increase, grade 3, number (total)",450 mg BID (N=28),1 [1]
same,"Bilirubin increase, grade 3, number [causally related]",450 mg BID (N=28),1 [1]
same,"Bilirubin increase, grade 4, number",450 mg BID (N=28),0
same,"Constipation, any grade, number [causally related]",450 mg BID (N=28),12
same,"Constipation, any grade, percent (total)",450 mg BID (N=28),57.1%
same,"Constipation, any grade, percent [causally related]",450 mg BID (N=28),42.9%
same,"Constipation, grade 1–2, number (total)",450 mg BID (N=28),16
same,"Constipation, grade 1–2, number [causally related]",450 mg BID (N=28),12
same,"Constipation, grade 3, number",450 mg BID (N=28),0
same,"Constipation, grade 4, number",450 mg BID (N=28),0
same,"Creatine phosphokinase increase, any grade, number (total)",450 mg BID (N=28),13 [13]
same,"Creatine phosphokinase increase, any grade, number [causally related]",450 mg BID (N=28),13 [13]
same,"Creatine phosphokinase increase, any grade, percent",450 mg BID (N=28),46.4%
same,"Creatine phosphokinase increase, grade 1–2, number (total)",450 mg BID (N=28),12 [12]
same,"Creatine phosphokinase increase, grade 1–2, number [causally related]",450 mg BID (N=28),12 [12]
same,"Creatine phosphokinase increase, grade 3, number (total)",450 mg BID (N=28),1 [1]
same,"Creatine phosphokinase increase, grade 3, number [causally related]",450 mg BID (N=28),1 [1]
same,"Creatine phosphokinase increase, grade 4, number",450 mg BID (N=28),0
same,"Creatinine increase, any grade, number (total)",450 mg BID (N=28),8 [8]
same,"Creatinine increase, any grade, number [causally related]",450 mg BID (N=28),8 [8]
same,"Creatinine increase, any grade, percent",450 mg BID (N=28),28.6%
same,"Creatinine increase, grade 1–2, number (total)",450 mg BID (N=28),8 [8]
same,"Creatinine increase, grade 1–2, number [causally related]",450 mg BID (N=28),8 [8]
same,"Creatinine increase, grade 3, number",450 mg BID (N=28),0
same,"Creatinine increase, grade 4, number",450 mg BID (N=28),0
same,"Diarrhea, any grade, number (total)",450 mg BID (N=28),3
same,"Diarrhea, any grade, number [causally related]",450 mg BID (N=28),2
same,"Diarrhea, any grade, percent (total)",450 mg BID (N=28),10.7%
same,"Diarrhea, any grade, percent [causally related]",450 mg BID (N=28),7.1%
same,"Diarrhea, grade 1–2, number (total)",450 mg BID (N=28),2 [2]
same,"Diarrhea, grade 1–2, number [causally related]",450 mg BID (N=28),2 [2]
same,"Diarrhea, grade 3, number (total)",450 mg BID (N=28),1
same,"Diarrhea, grade 3, number [causally related]",450 mg BID (N=28),0
same,"Diarrhea, grade 4, number",450 mg BID (N=28),0
same,"Hyponatraemia, any grade, number (total)",450 mg BID (N=28),1 [1]
same,"Hyponatraemia, any grade, number [causally related]",450 mg BID (N=28),1 [1]
same,"Hyponatraemia, any grade, percent",450 mg BID (N=28),3.6%
same,"Hyponatraemia, grade 1–2, number",450 mg BID (N=28),0
same,"Hyponatraemia, grade 3, number (total)",450 mg BID (N=28),1 [1]
same,"Hyponatraemia, grade 3, number [causally related]",450 mg BID (N=28),1 [1]
same,"Hyponatraemia, grade 4, number",450 mg BID (N=28),0
same,"Neutropenia, any grade, number (total)",450 mg BID (N=28),1 [1]
same,"Neutropenia, any grade, number [causally related]",450 mg BID (N=28),1 [1]
same,"Neutropenia, any grade, percent",450 mg BID (N=28),3.6%
same,"Neutropenia, grade 1–2, number",450 mg BID (N=28),0
same,"Neutropenia, grade 3, number (total)",450 mg BID (N=28),1 [1]
same,"Neutropenia, grade 3, number [causally related]",450 mg BID (N=28),1 [1]
same,"Neutropenia, grade 4, number",450 mg BID (N=28),0
same,"Pneumonitis, any grade, percent (total)",450 mg BID (N=28),3.6%
same,"Pneumonitis, any grade, percent [causally related]",450 mg BID (N=28),0.0%
same,"Pneumonitis, grade 1–2, number",450 mg BID (N=28),0
same,"Pneumonitis, grade 3, number (total)",450 mg BID (N=28),1 [1]
same,"Pneumonitis, grade 3, number [causally related]",450 mg BID (N=28),1 [1]
same,"Pneumonitis, grade 4, number",450 mg BID (N=28),0
same,"Constipation, any grade, number (total)","450 mg BID (N=28; phase 1 N=3, phase 2 N=25)",16
same,dose reduction due to toxicity,"450 mg BID, 28 patients",no patients required a dose reduction
same,patients whose treatment was discontinued due to pneumonitis,"450 mg BID, out of 28 patients",1
same,"Alkaline phosphatase increase, any grade, number (total)",600 mg BID (N=6),2 [2]
same,"Alkaline phosphatase increase, any grade, number [causally related]",600 mg BID (N=6),2 [2]
same,"Alkaline phosphatase increase, any grade, percent",600 mg BID (N=6),33.3%
same,"Alkaline phosphatase increase, grade 1–2, number (total)",600 mg BID (N=6),1[1]
same,"Alkaline phosphatase increase, grade 1–2, number [causally related]",600 mg BID (N=6),1[1]
same,"Alkaline phosphatase increase, grade 3, number (total)",600 mg BID (N=6),1[1]
same,"Alkaline phosphatase increase, grade 3, number [causally related]",600 mg BID (N=6),1[1]
same,"Alkaline phosphatase increase, grade 4, number",600 mg BID (N=6),0
same,"Cholangitis, any grade, number (total)",600 mg BID (N=6),1 [1]
same,"Cholangitis, any grade, number [causally related]",600 mg BID (N=6),1 [1]
same,"Cholangitis, any grade, percent",600 mg BID (N=6),16.7%
same,"Cholangitis, grade 1–2, number",600 mg BID (N=6),0
same,"Cholangitis, grade 3, number (total)",600 mg BID (N=6),1 [1]
same,"Cholangitis, grade 3, number [causally related]",600 mg BID (N=6),1 [1]
same,"Cholangitis, grade 4, number",600 mg BID (N=6),0
same,"Constipation, any grade, number (total)",600 mg BID (N=6),4 [4]
